Test results taken from PubChem BioAssay.
Results filed as inconclusive are left out.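 The calls were made as follows, unless noted: active = cell viability at or below a set limit in both duplicate runs, the limit being the all-compound median minus 4 SD (cut at about 23% in these data, passing the limit was not always enough); inconclusive = no clear call, values can overlap the other calls; inactive = the rest.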

Assays:
[1] = S. cerevisiae growth inhibition in permissive medium (OD615), pilot counter-assay for S. cerevisiae lifespan shortening project, permissive growth control (AID 705;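 active = growth inhibition above 25% in both replicates, a cutoff set 3 SD above the mean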); conditions: OD615, 24 h, at 10 µM, active compounds read high
How it was run: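 System: engineered DeaD yeast; Medium: permissive raffinose/galactose medium; Compound dosing: 10 µM single dose, 0.25% DMSO; Incubation: 4 h cell pre-growth, 24 h exposure at 30 °C; Technique: OD at 615 nm; Evaluation: growth inhibition from lowered OD615 after 24 h.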

[2] = S. cerevisiae growth inhibition in restrictive medium, OD615, pilot screen, restrictive growth control, yeast lifespan reduction project (AID 706;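 active = growth inhibition above a set limit, 3 SD over mean compound inhibition, in both replicates, cut at about 43% in these data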;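 also: modified DeaD lifespan yeast strain shifted to restrictive glucose medium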); conditions: OD615, 48 h, at 10 µM, active compounds read high
How it was run: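 Material: modified S. cerevisiae; buffer or medium: CSMM-D glucose medium; doses: one concentration, 10 µM final, 0.25% DMSO; incubation: 48 h compound exposure at 30 °C; detection: optical density at 615 nm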

[3] = doxorubicin toxicity protection in MRP-1 cells – H69AR cells, CellTiter-Glo, duplicate, MRP-1 activator project, pilot screen (AID 807;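 active = viability increase at or above a cutoff of the median across tested compounds plus 3 SD, cut at about 8.5% in these data, passing the limit was not always enough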;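 also: compound pretreatment 18-22 h then 72 h combined with doxorubicin; 0% = doxorubicin alone and 100% = vehicle without doxorubicin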); conditions: H69AR viability with doxorubicin, CellTiter-Glo luminescence; at 10 µM; active compounds read high
[4] = viability of HCT116 without oncogenic beta-catenin – human colon tumor cells, pilot screen (AID 823); conditions: HCT116 beta-catenin knockout viability, CellTiter-Glo, 60 h; at 10 µM; active compounds read low;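 also: 0% = wells killed by 20 µM Hyamine and 100% = untreated DMSO cell wells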
[5] = viability of PTEN-null HCT116 cells – cell-based, HCT116 clonal line, CellTiter-Glo, pilot screen (AID 824;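 active = viability at or below 27.92% in each of two runs, the all-compound median minus 4 SD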;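 also: 0% = 20 µM Hyamine control and 100% = vehicle cell control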); conditions: HCT116 PTEN-deleted viability, 60 h, at 10 µM, active compounds read low
[6] = RAM pathway blockade in budding yeast – dse1pr::URA3 reporter, 5-FOA selection, pilot screen (AID 869;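 active = inhibition over a set limit, the all-compound mean plus 3 SD, in both replicate runs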;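 also: 0% = DMSO wells with no growth and 100% = 10 µM 1-NA-PP1 with full growth; RAM network block rescues cells from 5-FOA so hits raise OD615 growth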); conditions: S. cerevisiae dse1pr::URA3 5-FOA growth, OD615, 2 d; at 10 µM; active compounds read high; strain carries analog-sensitive mutant Cbk1 kinase
[7] = RAM signaling pathway blockade in yeast – S. cerevisiae, Pdr1DBD-CYC8 efflux-inhibited sensitized strain, primary screen (AID 1298;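 active = RAM network inhibition above 8.4% in each of two replicates, 3 SD over the compound average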;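 also: 0% = DMSO untreated cells without growth and 100% = 10 µM 1-NA-PP1 full growth; higher means more yeast growth rescued from 5-FOA killing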); conditions: S. cerevisiae cbk1-as DSE1-URA3 strain, 5-FOA growth OD615, 2 d; at 50 µM; active compounds read high

CCCCCn1c(N(C)Cc2ccccc2)nc2c1c(=O)[nH]c(=O)n2C
inactive: growth inhibition [1] -4.46% | growth inhibition [2] -2.36% | viability increase [3] -0.81% | viability [4] 74% | viability [5] 69.3% | inhibition [6] 0.435% | RAM network inhibition [7] 1.07%

O=C(O)C1CCCN1S(=O)(=O)c1cc(Cl)ccc1Cl (stereo unspecified)
inactive: growth inhibition [1] -3.73% | growth inhibition [2] -6.05% | viability increase [3] 1.55% | viability [4] 92.5% | viability [5] 102% | inhibition [6] 0.535% | RAM network inhibition [7] 4.12%

CCC(=O)c1ccc(OCC(O)CN2C(=O)NC(C)(C)C2=O)cc1 (stereo unspecified)
inactive: growth inhibition [1] -3.58% | growth inhibition [2] -3.1% | viability increase [3] -0.53% | viability [4] 100% | viability [5] 92.8% | inhibition [6] 1.6% | RAM network inhibition [7] 1.09%

Cc1ccc(CN2CCNC(=O)C2CC(=O)O)o1 (stereo unspecified)
inactive: growth inhibition [1] -8.29% | growth inhibition [2] 2.8% | viability increase [3] -0.83% | viability [4] 105% | viability [5] 104% | inhibition [6] 1.5% | RAM network inhibition [7] 2.4%

Cc1occc1-c1nc(-c2ccccn2)no1
inactive: growth inhibition [1] -14.3% | growth inhibition [2] 3.22% | viability increase [3] -4.5% | viability [4] 71.2% | viability [5] 67.7% | inhibition [6] 0.16% | RAM network inhibition [7] 1.6%

CCOC(=O)C1CCN(C(=O)Cn2cc3c(n2)CCC(C)C3)CC1 (stereo unspecified)
inactive: growth inhibition [1] -5.55% | growth inhibition [2] -0.07% | viability increase [3] 0.98% | viability [4] 97.6% | viability [5] 95.6% | inhibition [6] 1.87% | RAM network inhibition [7] 1.77%

CCOc1ccc(-c2nnc3ccc(SCC(=O)N4CCCCC4)nn23)cc1
inactive: growth inhibition [1] -0.225% | growth inhibition [2] 9.67% | viability increase [3] -4.24% | viability [4] 110% | viability [5] 101% | inhibition [6] 2.06% | RAM network inhibition [7] 1.25%

COc1cccc(NC(=O)CSc2nnc(-c3ccc(C)cc3)o2)c1
inactive: growth inhibition [1] -10.3% | growth inhibition [2] -11.9% | viability increase [3] -0.97% | viability [4] 93.9% | viability [5] 93.8% | inhibition [6] 2.13% | RAM network inhibition [7] 4%

Cc1ccc(-c2noc(CN(C(=O)c3cccc(Br)c3)C(C)C)n2)cc1
inactive: growth inhibition [1] 0.485% | growth inhibition [2] -2.63% | viability increase [3] 1.98% | viability [4] 92.5% | viability [5] 85.3% | inhibition [6] 2.58% | RAM network inhibition [7] 10%

COc1ccc(NC(=O)CN2CC(c3ccccc3)CC2=O)cc1OC (stereo unspecified)
inactive: growth inhibition [1] -17.9% | growth inhibition [2] -15.6% | viability increase [3] -1.08% | viability [4] 104% | viability [5] 95.1% | inhibition [6] 0.27% | RAM network inhibition [7] 2.86%

Cn1c(C(=O)N2CCCCCC2)cc2c(=O)n(C)c3ccccc3c21
inactive: growth inhibition [1] -8.92% | growth inhibition [2] -2.14% | viability increase [3] -3.27% | viability [4] 94.9% | viability [5] 92.3% | inhibition [6] 1.33% | RAM network inhibition [7] 4.52%

Cc1ccc(OCCNC(=O)c2ccccc2N)cc1
inactive: growth inhibition [1] 1.82% | growth inhibition [2] -18.1% | viability increase [3] -2.73% | viability [4] 103% | viability [5] 97.6% | inhibition [6] 0.785% | RAM network inhibition [7] -0.05%

Cc1ccccc1Cn1c(CN2CCN(c3ccc(F)cc3)CC2)nc2c1c(=O)n(C)c(=O)n2C
inactive: growth inhibition [1] -12.2% | growth inhibition [2] -17.1% | viability increase [3] -3.7% | viability [4] 94.4% | viability [5] 92.2% | inhibition [6] 2.51% | RAM network inhibition [7] 7.93%

COc1ccc(CNC(=O)CCCNS(=O)(=O)c2cccc3nonc23)cc1
inactive: growth inhibition [1] 1.99% | growth inhibition [2] -22.1% | viability increase [3] -2.08% | viability [4] 92.3% | viability [5] 96.7% | inhibition [6] 1.31% | RAM network inhibition [7] 7.37%

COc1ccccc1C(=O)N(Cc1nc(-c2ccc(Cl)cc2)no1)C(C)C
inactive: growth inhibition [1] -17.9% | growth inhibition [2] -20.1% | viability increase [3] 1.78% | viability [4] 69% | viability [5] 71.3% | inhibition [6] 0.605% | RAM network inhibition [7] 6.95%

COc1ccc(-c2cn3c(C)c(C(=O)Nc4ccncc4)sc3n2)cc1
inactive: growth inhibition [1] -4.55% | growth inhibition [2] -15.3% | viability increase [3] -3.37% | viability [4] 102% | viability [5] 90.1% | inhibition [6] 3.6% | RAM network inhibition [7] 5.99%

CC(C)Cc1cc(C(=O)Nc2ccc(F)cc2F)no1
inactive: growth inhibition [1] -18.9% | growth inhibition [2] -23.4% | viability increase [3] 1.32% | viability [4] 100% | viability [5] 98.6% | inhibition [6] 0.505% | RAM network inhibition [7] 0.21%

CC(C)N(Cc1nc(-c2ccccc2)no1)C(=O)c1ccc(Cl)cc1
inactive: growth inhibition [1] -9.85% | growth inhibition [2] -12% | viability increase [3] 2.12% | viability [4] 80.7% | viability [5] 76.2% | inhibition [6] 3.25% | RAM network inhibition [7] 6.42%
